The list is not random: actives were taken first. Their share in the collection is about 2.6%.
MT stabilize HCS = microtubule stabilizers in HeLa cells, primary screen, imaging, high-content imaging; actives 0.83% (n = 200,000); % tubulin-high responders, % at 10 µM; HeLa tubulin immunostaining HCS, 24 h; share of cells brighter than vehicle mean+2SD;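 active = plate Z-score above 3 for both tubulin-high and condensed-nucleus cell shares, with cell loss under 80%, at 10 µM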;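 also: anti alpha tubulin signal scored within the nucleus-defined area of each cell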
NPY2 pot ag = NPY-Y2 potentiators or agonists, primary screen, cell-based. activation, % at 3.6 µM. actives 0.45% (n = 220,000). cells expressing NPY-Y2, potentiator/agonist read-out. Neuropeptide Y receptor type 2 (Homo sapiens), P49146. AID 1359, 2008; in the data active = activation above about 27%;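 also: cells stimulated with NPY near EC25 plus isoproterenol at EC100; 0% = vehicle plus submaximal agonist and 100% = vehicle plus saturating agonist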
NPY1 pot ag = NPY-Y1 receptor potentiators or agonists, primary screen, cell-based; NPY-Y1 expressing cells, potentiator/agonist activation; AID 1304, 2008; actives 0.37% (n = 220,000); activation, % at 3.6 µM; in the data active = activation above about 33%, passing the limit was not always enough;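 also: cells stimulated with NPY at EC10 then isoproterenol at EC100; 0% = low agonist plus stimulus and 100% = saturating agonist plus stimulus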
Target sequence (P25929 whole entry, looked up): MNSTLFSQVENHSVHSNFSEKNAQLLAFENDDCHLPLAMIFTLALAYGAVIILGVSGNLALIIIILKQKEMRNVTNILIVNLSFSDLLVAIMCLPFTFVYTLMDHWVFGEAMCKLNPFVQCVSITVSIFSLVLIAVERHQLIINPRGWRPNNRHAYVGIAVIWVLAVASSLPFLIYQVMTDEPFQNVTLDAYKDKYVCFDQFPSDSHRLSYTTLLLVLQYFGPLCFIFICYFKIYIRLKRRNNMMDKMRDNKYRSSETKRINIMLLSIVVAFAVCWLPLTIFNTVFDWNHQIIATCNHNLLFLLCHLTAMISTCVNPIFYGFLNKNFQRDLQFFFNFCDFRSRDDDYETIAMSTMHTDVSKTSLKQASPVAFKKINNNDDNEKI
NPY-Y1 antag = NPY-Y1 receptor antagonists, primary screen, cell-based; Neuropeptide Y receptor type 1 (Homo sapiens), P25929; HEK293-CNG Y1 cells, membrane potential fluorescence; NPY at EC95, then isoproterenol; inhibition, % at 3.6 µM; actives 1% (n = 200,000); AID 1040, 2008;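 active = inhibition above the campaign mean inhibition of all tested compounds plus 3 SD, cut at about 20% in these data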;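 also: 0% = DMSO wells given NPY plus isoproterenol and 100% = isoproterenol alone without NPY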
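Material: HEK293 cells with Y1 receptor plus CNG channel; times: compound incubation 1 h at room temperature, readout 45 min post-stimulation; signal: fluorescence, membrane potential probe; read-out basis: fluorescence ratio normalized to % inhibition between controls; benchmarks: full-block control isoproterenol-only wells, zero-block control NPY plus isoproterenol wells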
NPY-Y2 antag = NPY-Y2 receptor antagonists, primary screen, cell-based. Neuropeptide Y receptor type 2 (Homo sapiens), P49146. NPY-Y2 expressing cells, antagonist mode. AID 793, 2007. actives 0.99% (n = 140,000). inhibition, % at 2.7 µM; in the data active = inhibition above about 17%;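 also: 0% = vehicle with agonist challenge and 100% = reference antagonist with challenge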
b-catenin transl = modulators of beta-catenin nuclear translocation, primary screen, imaging, HeLa cells, immunofluorescence, high-content; actives 0.3% (n = 190,000); nuclear translocation activity, % at 5 µM;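 active = nuclear translocation activity above 50% at 5 µM, with a well cell count of 50 or more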;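 also: per-cell ratio of nuclear to cytoplasmic median beta-catenin stain intensity; plate controls were DMSO negative control for no effect and GSK-3 inhibitor IX positive control for full effect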
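Test system: HeLa cells, endogenous beta-catenin; Compound: single 5 µM dose plus 0.02–20 µM confirmation series; Times: compound exposure 24 h at 37°C; Signal: fluorescence imaging of beta-catenin antibody stain plus DAPI; Read-out: % activation, nuclear-to-cytoplasmic median beta-catenin signal ratio per cell.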
Active calls of the source: *; · = no result shown.

SMILES | MT stabilize HCS | NPY2 pot ag | NPY1 pot ag | NPY-Y1 antag | NPY-Y2 antag | b-catenin transl
O=C(CCN1C(=O)c2ccccc2C1=O)Nc1sc2c(c1C(=O)NCC1CCCO1)CCC2 (centres undefined) | 2.2 | -0.8 | 6.3 | -6.8 | -1.3 | 0.7
Cc1ccc(NC(=S)N/N=C/c2c(Cl)cccc2Cl)c(C)c1 | 13.4* | -3.1 | -37.1 | 9.1 | 12.5 | 99.4*
CCOC(=O)c1ccc(CC(=O)c2ccc(O)cc2O)o1 | 2.2 | 34.9* | 34.4 | -2.8 | 1.7 | -4.7
CCn1nnc(-c2ccccc2NC(=O)c2cccc(-n3cnnn3)c2)n1 | 2.6 | -3.9 | -10.8 | 7.7 | 1.9 | -0.1
COc1ccc(C(c2c[nH]c3ccccc23)c2c[nH]c3ccccc23)cc1O | 3.7 | 38.5* | 32.4* | -7.6 | -3.7 | ·
Cc1ccc2nc(-c3ccc(NC(=S)NC4CC(C)(C)NC(C)(C)C4)cc3)sc2c1 | 33.8 | 13.5 | 25.8 | -6.7 | · | 71.7*
CC1CN(c2nnc(NC(=O)c3ccccc3)s2)CC(C)O1 (centres undefined) | 2.8 | 3.9 | 12.9 | -2.3 | · | -5.0
Cc1cncn1CCc1nc2c3ccccc3nc(SCC(=O)Nc3cccc(Cl)c3)n2n1 | 3.4 | -25.6 | -107.2 | 48.9* | 32.9* | 0.0
CCOC(=O)c1c(C)[nH]c(C(=O)C(C)Sc2ccc(Cl)cc2)c1C (centres undefined) | 2.5 | -25.5 | -31.8 | 84.0* | 34.2* | 0.2
Oc1ccc(Oc2ccc3c(C(F)(F)F)cc(C(F)(F)F)nc3n2)cc1 | 2.1 | 49.1* | 39.7* | -6.8 | -0.1 | -0.9
CC1=C(C(=O)Nc2cccc(F)c2)C(c2ccsc2)C2=C(CC(C)(C)CC2=O)N1 (centres undefined) | 12.4* | 1.5 | -8.2 | 11.0 | 5.2 | 75.5*
COc1cc(C(=O)c2c(C)c(CCC#N)n3ccccc23)cc(OC)c1OC | 19.5* | -3.1 | -6.7 | -2.6 | · | 61.0*
Cc1ccc(NC(=O)COc2ccccc2CNC(C)(C)CC(C)(C)C)cc1 | 1.7 | -36.2 | -18.5 | 30.0* | 25.2* | 0.0
Cc1onc(-c2ccccc2Cl)c1C(=O)NC(=S)Nc1ccc(C(C)(C)C)cc1 | · | -31.3 | -17.4 | · | · | -0.4
COC(=O)Cc1c[nH]c2cccc(OCC(O)CN(Cc3ccc([N+](=O)[O-])cc3)C(C)(C)C)c12 (centres undefined) | 2.8 | 102.6* | 106.7* | -15.4 | 4.2 | 1.6
CCC(=O)Nc1cccc(-c2nc3ccccc3o2)c1 | 2.9 | 3.7 | 20.2 | 9.3 | 1.8 | 0.2
O=C1NCCCC1C(=O)Nc1ccccc1C(F)(F)F (centres undefined) | 3.0 | 11.0 | 12.0 | -1.4 | -3.1 | -0.4
CCOC(=O)c1c(C)n(C)c2cc(Br)c(O)c(O)c12 | · | -14.2 | -5.0 | · | · | 0.7
CCCCC(=NCCc1c(C)[nH]c2ccc(OC)cc12)C1=C(O)CC(c2ccccc2)CC1=O (centres undefined) | 16.5* | 5.7 | 11.6 | 0.8 | · | 17.4
CCN(Cc1ccccc1)c1ccc(N=Nc2nn(C)c(C)c2[N+](=O)[O-])cc1 | 6.4 | 40.7* | 58.0* | -11.1 | -5.2 | -1.3
Cc1[nH][nH]c(=O)c1C(c1c(C)[nH][nH]c1=O)c1cn(Cc2ccc(F)cc2)c2ccccc12 | 20.3* | 5.4 | 7.7 | 0.2 | 2.3 | 22.7
CCC(C)(C)NC(=O)C(c1ccccc1F)N(Cc1ccco1)C(=O)Cn1nnc2ccccc21 (centres undefined) | 1.9 | -120.6 | -135.5 | 96.3* | 72.5* | -3.6
CCOc1ccc(C2CC(c3ccccc3C)n3ncnc3N2)cc1 (centres undefined) | 1.0 | -12.0 | -13.2 | 21.4* | 24.0* | ·
CCNc1nc(OC)nc(SCC(=O)Nc2ccccc2)n1 | 13.4* | -8.5 | 7.3 | -1.2 | · | 23.5
COc1ccc(C(=O)N/N=C/c2ccc(OC)c(CSc3ccccn3)c2)cc1 | 3.2 | 3.2 | -0.9 | 0.7 | 2.7 | -0.7
O=C(COc1ccc(Br)cc1)Nc1ccc([N+](=O)[O-])cn1 | 1.3 | -1.3 | -17.0 | 20.9* | 12.4 | ·
O=C(c1nc2ccccn2c1CNCCCn1cccn1)N1CCCC1 | 3.7 | 9.8 | 13.0 | 5.2 | · | -1.7
CCCn1c(NCc2c[nH]c3ccccc23)nc2ccccc21 | 2.3 | -3.9 | -12.6 | 13.7 | 8.8 | ·

Assay outcomes deposited in PubChem BioAssay by several laboratories.
